Test results published in ChEMBL document CHEMBL1124947, “Cationic antiprotozoal drugs. Trypanocidal activity of 2-(4'-formylphenyl)imidazo[1,2-a]pyridinium guanylhydrazones and related derivatives of quaternary heteroaromatic compounds” (J Med Chem, 1990).

Tests used:
Type in all cases: functional
Mus musculus [1] = assay: Trypanocidal Activity at I.C.E. value 0.72 when administered subcutaneously.
How it was run: (§1)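 Mice, in groups of five per dose, were given a standard inoculum of blood-stage T. rhodesiense that is lethal to all untreated controls, then dosed subcutaneously. Usually 11 dose levels were used (2^n × 0.42 mg/kg).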

Mus musculus [2] = assay: Trypanocidal Activity at I.C.E. value 0.56 when administered subcutaneously.; how it was run: as §1
[3] = test system: Trypanosoma brucei rhodesiense; assay: In Vitro measurement of inhibition of thymidine uptake in cell culture of Trypanosoma rhodesiense; settings: read-out: ID50 (the source's name)
How it was run: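 Parasites harvested from infected rats and incubated 3 h across a drug concentration series, usually 0.1–100 µg/mL. Incorporation of radiolabeled thymidine measured. ID50 is the concentration (µg/mL) producing 50% inhibition.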

[4] = test system: Trypanosoma brucei rhodesiense; assay: In Vitro measurement of inhibition of leucine uptake in cell culture of Trypanosoma rhodesiense; settings: read-out: ID50 (the source's name)
How it was run: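 Trypanosomes harvested from infected rats, cultured 3 h with several concentrations of drug, usually 0.1–100 µg/mL. Radiolabeled L-leucine uptake measured. ID50 is the concentration in µg/mL giving 50% inhibition of incorporation.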

Mus musculus [5] = assay: Trypanocidal Activity at I.C.E. value 0.27 when administered perorally.
Mus musculus [6] = assay: Trypanocidal Activity at I.C.E. value 0.92 when administered subcutaneously.; how it was run: as §1

SMILES: Br.C[n+]1c(/C=C/c2ccc(/C=N/NC(=N)NO)cc2)cn2ccccc21.[Br-]
- CD50 (Mus musculus [1]): 0.2 mg/kg

SMILES: CN(C)C(=N)N/N=C/c1ccc(-c2cn3ccsc3[n+]2C)cc1.I.[I-]
- CD50 (Mus musculus [2]): 0.2 mg/kg
- IC50 [3]: 1 µg/mL
- IC50 [4]: 1 µg/mL

SMILES: Br.CCCSc1ccc2n(c1)cc(-c1ccc(/C=N/NC(=N)N)cc1)[n+]2C.[Br-]
- CD50 (Mus musculus [5]): 26 mg/kg
- CD50 (Mus musculus [6]): 0.2 mg/kg
